Measured values from different studies.
Cell line: MCF7
Observed: cell growth or viability

SMILES	assay	conditions	IC50
C#Cc1cccc(Nc2ncnc3cc(OCCOC)c(OCCOC)cc23)c1	MTT		3.16 µM
CSc1nc(/N=C/c2cccc(O)c2)n(-c2ccc(C(=O)O)cc2)n1	MTT		31.2 µM
COc1ccc(-c2nc3ccccc3[nH]2)cc1O	MTT	48 h	29.7 µM
Cc1ccc(S(=O)(=O)NN=Cc2cn(CCN3CCOCC3)c3ccccc23)cc1	MTT	48 h	61.1 µM
Clc1ccc(-c2nc3ccccc3[nH]2)cc1	MTT	48 h	67.1 µM
CC(=O)O[C@H]1C(=O)[C@@]2(C)[C@H]([C@H](OC(=O)c3ccccc3)[C@]3(O)C[C@H](OC(=O)[C@H](O)[C@@H](NC(=O)c4ccccc4)c4ccccc4)C(C)=C1C3(C)C)[C@]1(OC(C)=O)CO[C@@H]1C[C@@H]2O	MTT	48 h	0.006 µM
CN1CCN(CCCn2cccc2/C=N/NC(=O)Nc2cc3c(Nc4ccc(F)c(Cl)c4)ncnc3cc2O[C@H]2CCOC2)CC1	MTT	72 h	2.12 µM
CC1CCC(OCn2c[n+](Cc3ccccc3)c3ccccc32)CC1 (centres unmarked)	MTT	72 h	27 µM
CS(=O)(=O)c1ccc(-n2cc(/C=N/N=c3\[nH]c(-c4ccc([N+](=O)[O-])cc4)cs3)c(-c3ccc(Br)cc3)n2)cc1	MTT	48 h	35.7 µM
Clc1ccc(-c2nc3ccccc3[nH]2)c(Cl)c1	MTT	48 h	55.8 µM
COc1ccc(C(=O)O[C@@H]2CN3Cc4c(cc5c(c4OC)OCO5)[C@@]24C=C[C@H](OC)C[C@@H]34)cc1	WST-1		> 10 µM
O=C(Nc1nnnn1C1CCCCC1)c1ccc2ccccc2c1		48 h	2.38 µM
COc1cc2ncnc(Nc3ccc(F)c(Cl)c3)c2cc1NC(=O)N/N=C/c1cccn1CCCN(C)C	MTT	72 h	1.26 µM
Cc1ccc2nc(-c3cccc([N+](=O)[O-])c3)[nH]c2c1	MTT	48 h	19.2 µM
Cc1ccc2c(Cl)cc(Cl)c(O)c2n1	MTT	48 h	> 100 µM
COc1cc2ncnc(Nc3ccc(F)c(Cl)c3)c2cc1NC(=O)N/N=C/CN1CCCC1	MTT	72 h	7.53 µM
COc1cccc2c1C(=O)c1c(O)c3c(c(O)c1C2=O)C[C@@](O)(C(=O)CO)C[C@@H]3O[C@H]1C[C@H](N)[C@H](O)[C@H](C)O1	SRB		0.06 µM
Cc1ccc2nc(-c3c4ccccc4cc4ccccc34)[nH]c2c1	MTT	48 h	39 µM
COc1cc2ncnc(Nc3ccc(F)c(Cl)c3)c2cc1NC(=O)N/N=C/c1cccn1CCN1CCOCC1	MTT	72 h	1.17 µM
C=CCn1c(-c2ccc([N+](=O)[O-])cc2)nc2ccc(C)cc21	MTT		71.1 µM
CCOC(=O)/C=C1\S/C(=N\C(=O)c2ccc3ccccc3c2)N(C2CCCCC2)C1=O		48 h	14.9 µM
Clc1ccc(-c2nc3ccccc3n2Cc2ccccc2)cc1Cl	MTT		62.4 µM
COc1ccnc(Nc2ccc3ncnc(Nc4cccc(C(F)(F)F)c4)c3c2)c1	MTT	24 h	5.84 µM
